Assays:
A549 [1] = experiment: (§1) Compound was tested for cytotoxicity against A-549 human solid tumor cell line; assay type: functional, cell-based
Method in brief: (§2)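 MTT assay: drugs added 24 h after plating at nine concentrations; cells grown 72 h with drug, then MTT (2.5 mg/mL solution in PBS) added for 3 h. Formazan dissolved in DMSO, absorbance read at 570 nm. IC50 taken from dose/inhibition curves.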

Caov-3 cell line [2] = experiment: (§3) Compound was tested for cytotoxicity against CaOv3 human solid tumor cell line; assay type: functional, cell-based; method in brief: as §2
Nucleic Acid [3] = experiment: Compound was tested for its binding affinity towards calf thymus DNA; assay type: nucleic-acid assay; conditions: Bos taurus
Method in brief: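 Calf thymus DNA concentration set using a molar extinction coefficient of 13,200 M^-1 cm^-1. Binding was followed by recording UV–vis spectra.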

MCF7 [4] = experiment: (§4) Compound was tested for cytotoxicity against MCF-7 human solid tumor cell line; assay type: functional, cell-based; method in brief: as §2
Nucleic Acid [5] = experiment: Compound was tested for its binding affinity towards poly(AT); assay type: nucleic-acid assay
Method in brief: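 Double-stranded poly(dA-dT)·poly(dA-dT) concentration set using a molar extinction coefficient of 13,900 M^-1 cm^-1. Binding was followed by recording UV–vis spectra.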

Nucleic Acid [6] = experiment: Compound was tested for its binding affinity towards poly(GC); assay type: nucleic-acid assay
Method in brief: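 Double-stranded poly(dG-dC)·poly(dG-dC) concentration set using a molar extinction coefficient of 13,200 M^-1 cm^-1. Binding was followed by recording UV–vis spectra.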

HT-29 [7] = experiment: (§5) Compound was tested for cytotoxicity against HT-29 human solid tumor cell line; assay type: functional, cell-based; method in brief: as §2
Caov-3 cell line [8] = experiment: Compound was tested for cytotoxicity against CaOv3 human solid tumor cell line; NA=Not active; assay type: functional, cell-based
Method in brief: (§6)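 MTT assay on adherent solid tumor lines. Drug added 24 h after plating at nine concentrations, then 72 h growth with drug. MTT (2.5 mg/mL solution in PBS) added for 3 h, medium aspirated, formazan dissolved in DMSO, absorbance read at 570 nm. IC50 taken from dose/inhibition curves.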

HT-29 [9] = experiment: as §5; assay type: functional
MCF7 [10] = experiment: Compound was tested for cytotoxicity against MCF-7 human solid tumor cell line; NA=Not active; assay type: functional, cell-based; method in brief: as §6
A549 [11] = experiment: as §1; assay type: functional
Caov-3 cell line [12] = experiment: as §3; assay type: functional; method in brief: as §2
MCF7 [13] = experiment: as §4; assay type: functional

K (Nucleic Acid [3]) [M⁻¹]	K (Nucleic Acid [5]) [M⁻¹]	K (Nucleic Acid [6]) [M⁻¹]	SMILES	IC50 (A549 [1]) [nM]	IC50 (Caov-3 cell line [2]) [nM]	IC50 (MCF7 [4]) [nM]	IC30 (HT-29 [7]) [nM]	IC50 (Caov-3 cell line [8])	IC30 (HT-29 [9]) [nM]	IC50 (MCF7 [10])	IC30 (A549 [11]) [nM]	IC30 (Caov-3 cell line [12]) [nM]	IC30 (MCF7 [13]) [nM]
250000	50000	53000	CCOc1cc2c3cc(OC)c(OC)cc3c[n+](C)c2c2cc(OC)c(OS(C)(=O)=O)cc12.CS(=O)(=O)[O-]	500	–	–	–	Not Active	1000	Not Active	–	–	–
250000	300000	60000	CCOc1cc2c3cc(OC)c(OC)cc3c[n+](C)c2c2cc(OC)c(O)cc12.[I-]	–	–	–	5000	Not Active	–	Not Active	–	–	–
700000	700000	50000	CCOc1cc2c3cc(OC)c(OC)cc3c(C)[n+](C)c2c2cc(OC)c(OC)cc12	–	–	–	–	–	9000	–	10000	10000	1000

SMILES	K (Nucleic Acid [3]) [M⁻¹]	K (Nucleic Acid [5]) [M⁻¹]	K (Nucleic Acid [6]) [M⁻¹]	IC50 (A549 [1]) [nM]	IC50 (Caov-3 cell line [2]) [nM]	IC50 (MCF7 [4]) [nM]	IC30 (HT-29 [7]) [nM]	IC50 (Caov-3 cell line [8])	IC30 (HT-29 [9]) [nM]	IC50 (MCF7 [10])	IC30 (A549 [11]) [nM]	IC30 (Caov-3 cell line [12]) [nM]	IC30 (MCF7 [13]) [nM]
COc1cc2c(ccc3c4cc(OC)c(OC)cc4c[n+](C)c23)cc1O [FAGARONINE]	1e+06	1e+06	1.1e+06	100	500	4000	9000	–	–	–	–	–	–
CCOc1cc2c3cc(OC)c(OC)cc3c[n+](C)c2c2cc(OC)c(OC)cc12	250000	2.5e+06	100000	80	–	2000	2000	–	–	–	–	500	–

— ChEMBL document CHEMBL1134739, “Synthesis, biological activity and comparative analysis of DNA binding affinities and human DNA topoisomerase I inhibitory activities of novel 12-alkoxy-benzo[c]phenanthridinium salts” (Bioorg Med Chem Lett, 2001)
